Here are results for seven substances from publication PMC6726563 (Structure (London, England : 1993), 2019).

Series [1] deals with patients with glioblastoma. Conditions: ref Mason, 2015, cited from earlier work.
Series [2] relates to αVβ3. Particulars: ref Van Agthoven et al., 2014; Xiong et al., 2002; cited from earlier work.
The subject of series [3] is αVβ3. Conditions: ref Reynolds et al., 2009; cited from earlier work.
A further series has as its system Human αVβ3 ectodomain. As to the kind of experiment: Crystal structure of knottin bound to αVβ3 ectodomain. Conditions: Mn2+. In outline:
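Human αVβ3 ectodomain was expressed in insect cells and crystallized at 4 °C by hanging-drop vapor diffusion. Test compound (5 mM) was soaked into the crystals in well solution with 1 mM Mn2+ for 2–3 weeks. Crystals were harvested in 12% PEG 3500, 100 mM sodium acetate pH 4.5, 800 mM NaCl, 2 mM Mn2+ and 5 mM test compound. They were cryoprotected stepwise to 24% glycerol and flash frozen. Phases came from molecular replacement.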

The next series relates to integrins αVβ3 and α5β1. Briefly: Integrin selectivity of knottins. The class given is binding.
Series [4] relates to αVβ3. Particulars: ref Kimura et al., 2009a; cited from earlier work.
Series [5] deals with native integrins expressed on U87MG (human (endogenous in U87MG)). Briefly: flow cytometry on cells. In general terms: Flow cytometry measures light scatter and fluorescence of single cells or particles in a stream.
The target of series [6] is recombinant integrin αVβ3 stably expressed on K562 cells (UniProt P06756). Briefly: flow cytometry on cells.
Series [7] concerns the target αVβ3** double mutant (β3-M180A and β3-R214G) transiently expressed on HEK293T cells (UniProt P06756). As to the kind of experiment: flow cytometry on cells.
The target of series [8] is native integrin α5β1 on K562 cells (human (endogenous in K562)) (UniProt P08648). Briefly: flow cytometry on cells.
The test system of a further series is α5β1. Particulars: ref Kimura et al., 2009a; cited from earlier work.

Chain of UniProt P08648 (P08648 42-1049, chain 1 of 2): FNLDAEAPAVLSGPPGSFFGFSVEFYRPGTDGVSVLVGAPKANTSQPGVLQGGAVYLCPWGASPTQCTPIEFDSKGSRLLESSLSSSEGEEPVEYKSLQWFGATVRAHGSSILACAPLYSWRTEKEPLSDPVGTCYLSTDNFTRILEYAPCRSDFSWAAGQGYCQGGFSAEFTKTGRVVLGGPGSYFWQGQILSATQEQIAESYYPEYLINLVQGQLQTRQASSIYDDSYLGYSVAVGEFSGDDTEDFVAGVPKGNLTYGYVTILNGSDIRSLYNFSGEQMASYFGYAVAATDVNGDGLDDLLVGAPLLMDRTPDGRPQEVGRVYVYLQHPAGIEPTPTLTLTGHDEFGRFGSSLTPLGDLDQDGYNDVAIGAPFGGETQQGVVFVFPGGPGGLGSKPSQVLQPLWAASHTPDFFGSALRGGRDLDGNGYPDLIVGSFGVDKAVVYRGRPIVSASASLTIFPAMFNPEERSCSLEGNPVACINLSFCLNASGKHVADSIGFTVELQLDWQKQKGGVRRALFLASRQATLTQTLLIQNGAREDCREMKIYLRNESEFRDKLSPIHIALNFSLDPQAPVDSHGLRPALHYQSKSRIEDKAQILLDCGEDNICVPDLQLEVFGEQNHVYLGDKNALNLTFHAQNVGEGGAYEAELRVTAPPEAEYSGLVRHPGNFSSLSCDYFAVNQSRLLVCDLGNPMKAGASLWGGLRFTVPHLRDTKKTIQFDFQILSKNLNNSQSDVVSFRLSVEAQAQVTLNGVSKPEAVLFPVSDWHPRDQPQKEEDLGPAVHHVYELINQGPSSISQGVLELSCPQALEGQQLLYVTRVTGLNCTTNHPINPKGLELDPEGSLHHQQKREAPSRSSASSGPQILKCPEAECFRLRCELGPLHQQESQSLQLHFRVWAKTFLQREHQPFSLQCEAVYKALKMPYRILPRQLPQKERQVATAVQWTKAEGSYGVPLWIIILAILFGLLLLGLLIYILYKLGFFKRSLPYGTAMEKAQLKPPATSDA
Chain of UniProt P08648 (P05556 21-798, chain 2 of 2, further chain): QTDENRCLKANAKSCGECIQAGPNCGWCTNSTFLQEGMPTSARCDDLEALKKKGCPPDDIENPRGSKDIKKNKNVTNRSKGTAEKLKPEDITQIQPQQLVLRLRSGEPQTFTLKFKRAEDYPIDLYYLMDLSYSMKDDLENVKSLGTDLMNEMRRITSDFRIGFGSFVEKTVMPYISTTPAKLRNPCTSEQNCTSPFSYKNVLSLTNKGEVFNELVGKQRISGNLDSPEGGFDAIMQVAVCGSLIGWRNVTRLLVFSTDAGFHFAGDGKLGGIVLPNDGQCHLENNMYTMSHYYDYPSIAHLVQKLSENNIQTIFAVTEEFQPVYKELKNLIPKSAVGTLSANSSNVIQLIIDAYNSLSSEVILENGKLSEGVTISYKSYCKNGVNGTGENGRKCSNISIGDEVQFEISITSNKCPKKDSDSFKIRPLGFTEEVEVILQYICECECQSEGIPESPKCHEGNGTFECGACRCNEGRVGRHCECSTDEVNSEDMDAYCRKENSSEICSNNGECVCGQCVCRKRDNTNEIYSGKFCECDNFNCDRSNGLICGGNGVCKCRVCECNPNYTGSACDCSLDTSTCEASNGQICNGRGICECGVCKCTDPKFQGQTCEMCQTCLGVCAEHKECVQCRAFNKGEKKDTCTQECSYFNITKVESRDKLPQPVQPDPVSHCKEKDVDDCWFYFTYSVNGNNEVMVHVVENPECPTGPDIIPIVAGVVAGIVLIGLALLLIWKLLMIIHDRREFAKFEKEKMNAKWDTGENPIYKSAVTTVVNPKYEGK

Consider “cilengitide: partial agonist targeting αVβ3”, for which the “pharmacokinetics (in words)” value in series [1] (likely related to failure in glioblastoma) is reported as “unfavorable pharmacokinetics”. Also, the “survival of patients (in words)” value in series [1] (primary targeting of αVβ3) is given as “failed to prolong survival of patients with glioblastoma”. In addition, the “agonist/antagonist character at αVβ3” value in the series with αVβ3 [2] is on record as “partial agonist”. The “agonist-like behavior (in words)” value in the series with αVβ3 [3] was “agonist-like behavior”.
As for QG^5RGDWA^10P (disulfide) [2.5D], the “agonist character inferred from βA domain conformational change” value in the series with Human αVβ3 ectodomain is on record as “partial agonists”. Besides, the “integrin selectivity (in words)” value with integrins αVβ3 and α5β1 is “αVβ3-specific”. Also, the “affinity to αVβ3 (in words)” value with αVβ3 [4] is reported as “nanomolar affinity”.
As for 2.5D-Fc fusion protein, the Kd in series [5] was 1.7 nM; in series [6], 1.4 nM.
In [7], “Alexa-647-labeled knottin 2.5D (designed binder)” showed a percent of binding to wt-αVβ3 of 28%.
2.5F-Fc fusion protein: the Kd was 9.2 nM in [8], 5.9 nM in series [5] and 6.9 nM in [6].
As for “Alexa-647-labeled knottin 2.5F (designed binder)”, the percent of binding to wt-αVβ3 in [7] is 85%.
As for RP^5RGDNP^10P (disulfide) [2.5F], in the series with Human αVβ3 ectodomain, the “agonist character inferred from βA domain conformational change” value was “partial agonists”. In addition, in the series on integrins αVβ3 and α5β1, the “integrin selectivity (in words)” value was “binds both αVβ3 and α5β1”. Also, the “affinity to αVβ3 (in words)” value in the series on αVβ3 [4] is “nanomolar affinity”. Moreover, in the series on α5β1, the “affinity to α5β1 (in words)” value is recorded as “nanomolar affinity”.

A word on the Kd: it is the concentration at which binding is half-saturated.
